Read-outs that look alike come from different tables or passages of the source.
Legend:
AGP F1/S variants = AGP F1/S variants (Homo sapiens, UniProt P02763); assay: Effect of other drugs on binding of tamsulosin to human AGP
How it was run: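 Commercial human AGP was mixed with unlabelled tamsulosin (40–500 μM solutions added), [3H]tamsulosin, and test compound at 9.62, 19.2 and 48.1 μM, then incubated for 15 min at 37 °C. Ultrafiltration used a 5000 MW cut-off at 2000×g for 5 min at 37 °C. Mixture and filtrate were counted by liquid scintillation. Ki was fitted by non-linear least squares to a competitive inhibition model with non-specific binding held constant.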

AGP A variant = AGP A variant (Homo sapiens, UniProt P19652); assay: Screening: S-disopyramide binding with drug at 100-fold concentration; settings: drug at 100-fold concentration of marker
How it was run: (§1)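 Radiolabelled S-disopyramide or S-warfarin binding to human AGP was measured with and without test compound at 100-fold the marker concentration. Incubation was 15 min at 37 °C, followed by ultrafiltration at 2000×g and scintillation counting. Marker binding remaining at 100-fold inhibitor was taken as non-specific. Compounds cutting specific binding by more than 70% went forward to quantitative analysis.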

AGP F1/S variant mixture = AGP F1/S variant mixture (Homo sapiens, UniProt P02763); assay: Screening: S-warfarin binding with drug at 100-fold concentration; settings: drug at 100-fold concentration of marker
How it was run: as §1

human AGP variants = settings: cited from earlier work; for Binding to AGP: used as positive controls
[1] = target: AGP F1/S variant mixture (S-warfarin binding site) (Homo sapiens, UniProt P02763); assay: Competitive inhibition of S-warfarin binding to human AGP by ultrafiltration; settings: among the drugs tested
How it was run: (§2)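 Human AGP was incubated with radiolabelled S-warfarin or [3H]S-disopyramide, with a series of unlabelled marker levels and test compound at 9.62, 19.2 and 48.1 μM, for 15 min at 37 °C. Ultrafiltration ran at 2000×g for 5 min at 37 °C, with a 30,000 MW cut-off for disopyramide. Mixture and filtrate radioactivity were counted by scintillation. Ki came from a non-linear least-squares competitive inhibition model with a constant non-specific binding term.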

[2] = target: AGP A variant (S-disopyramide binding site) (Homo sapiens, UniProt P19652); settings: among the drugs tested
How it was run: as §2

CC[C@H]1OC(=O)[C@H](C)[C@@H](O[C@H]2C[C@@](C)(OC)[C@@H](O)[C@H](C)O2)[C@H](C)[C@@H](O[C@@H]2O[C@H](C)C[C@H](N(C)C)[C@H]2O)[C@](C)(O)C[C@@H](C)C(=O)[C@H](C)[C@@H](O)[C@]1(C)O [Erythromycin]
Effect on binding of tamsulosin (AGP F1/S variants): significantly decreased
Inhibition of binding of S-disopyramide (AGP A variant): markedly inhibited
Inhibition of binding of warfarin (AGP F1/S variant mixture): markedly inhibited

Clc1ccc(COC(Cn2ccnc2)c2ccc(Cl)cc2Cl)c(Cl)c1 (centres unmarked) [Miconazole]
Inhibition of binding of S-disopyramide (AGP A variant): markedly inhibited
Inhibition of binding of warfarin (AGP F1/S variant mixture): markedly inhibited

CC(=O)CC(c1ccccc1)c1c(O)c2ccccc2oc1=O (centres unmarked) [warfarin]
Effect on binding of tamsulosin (AGP F1/S variants): significantly decreased
AGP variant to which the drug binds (human AGP variants; separate AGP variants): to an F1/S variant mixture

CCOc1ccccc1OCCN[C@H](C)Cc1ccc(OC)c(S(N)(=O)=O)c1 [tamsulosin]
AGP variant to which the drug binds (human AGP variants): binds specifically to the F1/S variants
Inhibition of binding of warfarin (AGP F1/S variant mixture): specifically inhibited
Binding affinity for the AGP F1/S variant mixture (S-warfarin binding site) [1]: relatively high

CC(C)NCC(O)COc1cccc2ccccc12 (centres unmarked) [propranolol]
Inhibition of binding of S-disopyramide (AGP A variant): markedly inhibited
Inhibition of binding of warfarin (AGP F1/S variant mixture): markedly inhibited

CC(C)N(CCC(C(N)=O)(c1ccccc1)c1ccccn1)C(C)C (centres unmarked) [disopyramide]
AGP variant to which the drug binds (human AGP variants; separate AGP variants): bind specifically to the A variant

CSc1ccc2c(c1)N(CCC1CCCCN1C)c1ccccc1S2 (centres unmarked) [Thioridazine]
Effect on binding of tamsulosin (AGP F1/S variants): significantly decreased
Binding to AGP (human AGP variants): bind strongly to AGP
Inhibition of binding of S-disopyramide (AGP A variant): markedly inhibited
Inhibition of binding of warfarin (AGP F1/S variant mixture): markedly inhibited
Binding affinity for the AGP F1/S variant mixture (S-warfarin binding site) [1]: relatively high
Binding affinity for the AGP A variant (S-disopyramide binding site) [2]: relatively high

COC(=O)C1=C(C)NC(C)=C(C(=O)OCCN(C)Cc2ccccc2)C1c1cccc([N+](=O)[O-])c1 (centres unmarked) [Nicardipine]
Inhibition of binding of S-disopyramide (AGP A variant): markedly inhibited
Inhibition of binding of warfarin (AGP F1/S variant mixture): markedly inhibited
Binding affinity for the AGP F1/S variant mixture (S-warfarin binding site) [1]: relatively high

COc1ccccc1OCCNCC(O)COc1cccc2[nH]c3ccccc3c12 (centres unmarked) [Carvedilol]
Effect on binding of tamsulosin (AGP F1/S variants): significantly decreased

CN(C)CCC=C1c2ccccc2CCc2ccccc21 [amitriptyline]
Binding to AGP (human AGP variants): bind strongly to AGP
Inhibition of binding of S-disopyramide (AGP A variant): specifically inhibited

CN(C)CCCN1c2ccccc2CCc2ccccc21 [imipramine]
AGP variant to which the drug binds (human AGP variants; separate AGP variants): bind specifically to the A variant
Binding to AGP (human AGP variants): bind strongly to AGP

CC/C(=C(\c1ccccc1)c1ccc(OCCN(C)C)cc1)c1ccccc1 [tamoxifen]
Binding to AGP (human AGP variants): bind strongly to AGP
Inhibition of binding of S-disopyramide (AGP A variant): specifically inhibited

COc1ccc([C@@H]2Sc3ccccc3N(CCN(C)C)C(=O)[C@@H]2OC(C)=O)cc1 [diltiazem]
Inhibition of binding of S-disopyramide (AGP A variant): specifically inhibited

CN(C)C(=O)C(CCN1CCC(O)(c2ccc(Cl)cc2)CC1)(c1ccccc1)c1ccccc1 [Loperamide]
Inhibition of binding of S-disopyramide (AGP A variant): specifically inhibited

CN(C)CCCN1c2ccccc2Sc2ccc(Cl)cc21 [chlorpromazine]
AGP variant to which the drug binds (human AGP variants; separate AGP variants): to both variants

CCN(CC)CCCN(c1ccccc1)C1Cc2ccccc2C1 [Aprindine]
Effect on binding of tamsulosin (AGP F1/S variants): significantly decreased
Binding affinity for the AGP A variant (S-disopyramide binding site) [2]: relatively high

COc1ccc(Cl)cc1C(=O)NCCc1ccc(S(=O)(=O)NC(=O)NC2CCCCC2)cc1 [Glibenclamide]
Inhibition of binding of S-disopyramide (AGP A variant): specifically inhibited

C=C[C@H]1C[N@@]2CC[C@H]1C[C@H]2[C@H](O)c1ccnc2ccc(OC)cc12 [Quinine]
Inhibition of binding of S-disopyramide (AGP A variant): markedly inhibited
Inhibition of binding of warfarin (AGP F1/S variant mixture): markedly inhibited
Binding affinity for the AGP A variant (S-disopyramide binding site) [2]: relatively high

CCC(C)(C)C(=O)O[C@H]1C[C@@H](C)C=C2C=C[C@H](C)[C@H](CC[C@@H]3C[C@@H](O)CC(=O)O3)[C@H]21 [Simvastatin]
Inhibition of binding of S-disopyramide (AGP A variant): markedly inhibited
Inhibition of binding of warfarin (AGP F1/S variant mixture): markedly inhibited
Binding affinity for the AGP F1/S variant mixture (S-warfarin binding site) [1]: relatively high
